Measurements taken from ChEMBL document CHEMBL4819084, “Discovery of 3,5-dimethylisoxazole derivatives as novel, potent inhibitors for bromodomain and extraterminal domain (BET) family” (Bioorg Med Chem, 2021).
Activity calls are given as the source filed them. The rule behind the calls is not given here.

Experiments:
[1] = tested on: U-266; assay: Induction of apoptosis in human U-266 cells assessed as necrotic cells at 8 uM incubated for 48 hrs by Annexin-V/FITC and PI staining based flow cytometry analysis (reference value: 5.99 %); format: functional
Summary of the method: (§1)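 U266 cells seeded at 1 × 10⁵ per 2 mL well in six-well plates and exposed to 1, 2 or 8 μM for 48 h. Cells collected, washed twice in cold PBS and resuspended in binding buffer. Annexin V-FITC added for 15 min, then PI for 5 min, both at 37 °C in the dark. Analysed by flow cytometry.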

[2] = tested on: U-266; assay: Induction of apoptosis in human U-266 cells assessed as viable cells at 1 uM incubated for 48 hrs by Annexin-V/FITC and PI staining based flow cytometry analysis (reference value: 92.6 %); format: functional; conditions: read-out: Activity; summary of the method: as §1
[3] = tested on: MCF7; assay: Antiproliferative activity against human MCF7 cells assessed as inhibition of cell proliferation at 2 uM incubated for 48 hrs by MTT assay relative to control; format: functional
Summary of the method: (§2)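 Cryopreserved cells thawed at 37 °C, cultured one day, then seeded at 5000–10,000 cells/well in 96-well plates and left overnight to attach. Compound added at a single concentration or as a gradient series and incubated 48 h. MTT solution added and absorbance read.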

[4] = Cytotoxicity against human MCF-10A cells assessed as inhibition of cell proliferation at 2 uM incubated for 48 hrs by MTT assay; format: cell-based; summary of the method: as §2
[5] = tested on: CT26; assay: Antiproliferative activity against […] assessed as inhibition of cell proliferation at 2 uM incubated for 48 hrs by MTT assay relative to control; format: functional; conditions: Mus musculus; summary of the method: as §2
[6] = tested on: U-266; assay: Induction of apoptosis in human U-266 cells assessed as early apoptotic cells at 1 uM incubated for 48 hrs by Annexin-V/FITC and PI staining based flow cytometry analysis (reference value: 1.36 %); format: functional; summary of the method: as §1
[7] = tested on: U-266; assay: Induction of apoptosis in human U-266 cells assessed as late apoptotic cells at 8 uM incubated for 48 hrs by Annexin-V/FITC and PI staining based flow cytometry analysis (reference value: 0.032 %); format: functional; summary of the method: as §1
[8] = tested on: HCT-116; assay: Antiproliferative activity against human HCT-116 cells assessed as inhibition of cell proliferation at 2 uM incubated for 48 hrs by MTT assay relative to control; format: functional; summary of the method: as §2
[9] = tested on: U-266; assay: Induction of apoptosis in human U-266 cells assessed as late apoptotic cells at 2 uM incubated for 48 hrs by Annexin-V/FITC and PI staining based flow cytometry analysis (reference value: 0.032 %); format: functional; summary of the method: as §1
[10] = tested on: U-266; assay: Induction of cell cycle arrest in human U-266 cells assessed as increase in accumulation at G0/G1 phase at 1 to 2 uM incubated for 48 hrs by PI staining based flow cytometry analysis; format: functional; conditions: dose 1-2 µM
Summary of the method: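 U266 cells seeded at 1 × 10⁵ per 2 mL well in six-well plates and treated at 1 and 2 μM for 48 h. Cells harvested, fixed in 70% ethanol on ice for 30 min and washed in PBS. Stained with PI (0.05 mg/mL) plus RNaseA (0.5 mg/mL) for 30 min at room temperature in the dark, then analysed by flow cytometry for cycle distribution.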

[11] = tested on: CT26; assay: Antiproliferative activity against […] assessed as inhibition of cell proliferation incubated for 48 hrs by MTT assay; format: functional, cell-based; conditions: Mus musculus, CT26, 48 h; summary of the method: as §2
[12] = tested on: U-266; assay: Induction of apoptosis in human U-266 cells assessed as viable cells at 8 uM incubated for 48 hrs by Annexin-V/FITC and PI staining based flow cytometry analysis (reference value: 92.6 %); format: functional; conditions: read-out: Activity; summary of the method: as §1
[13] = molecular target: T1, Bromodomain-containing protein 4 (Homo sapiens, UniProt O60885); assay: Inhibition of BRD4-BD1 (unknown origin) preincubated for 15 mins followed by substrate addition and measured after 1 hr
[14] = tested on: U-266; assay: Induction of apoptosis in human U-266 cells assessed as early apoptotic cells at 8 uM incubated for 48 hrs by Annexin-V/FITC and PI staining based flow cytometry analysis (reference value: 1.36 %); format: functional; summary of the method: as §1
[15] = tested on: U-266; assay: Induction of apoptosis in human U-266 cells assessed as necrotic cells at 1 uM incubated for 48 hrs by Annexin-V/FITC and PI staining based flow cytometry analysis (reference value: 5.99 %); format: functional; summary of the method: as §1
[16] = tested on: U-266; assay: Induction of apoptosis in human U-266 cells assessed as nucleus condensation at 1 to 8 uM incubated for 48 hrs by DAPI staining based fluorescence microscopic analysis; format: functional, cell-based; conditions: dose 1-8 µM
Summary of the method: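 U266 cells plated at 20000 cells/well in 12-well plates overnight, then treated at 1, 2 and 8 μM for 48 h. After a PBS wash, cells were stained with DAPI for 5 min, washed again and imaged under a fluorescence microscope for nuclear condensation.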

[17] = molecular target: T1, Bromodomain-containing protein 4; assay: Potency index, ratio of 6-(3,5-Dimethylisoxazol-4-yl)-1-methyl-4-phenyl-3,4-dihydroquinazolin-2(1H)-one IC50 to test compound IC50 for inhibition of BRD4-BD1 (unknown origin)
[18] = tested on: U-266; assay: Induction of apoptosis in human U-266 cells assessed as early apoptotic cells at 2 uM incubated for 48 hrs by Annexin-V/FITC and PI staining based flow cytometry analysis (reference value: 1.36 %); format: functional; summary of the method: as §1
[19] = tested on: U-266; assay: Antiproliferative activity against human U-266 cells assessed as inhibition of cell proliferation at 0.1 uM incubated for 48 hrs by MTT assay relative to control; format: functional; summary of the method: as §2
[20] = tested on: U-266; assay: Induction of apoptosis in human U-266 cells incubated for 48 hrs by Annexin-V/FITC and PI staining based flow cytometry analysis; format: functional, cell-based; conditions: dose 1-8 µM; summary of the method: as §1
[21] = tested on: U-266; assay: Induction of apoptosis in human U-266 cells assessed as necrotic cells at 2 uM incubated for 48 hrs by Annexin-V/FITC and PI staining based flow cytometry analysis (reference value: 5.99 %); format: functional; summary of the method: as §1
[22] = tested on: U-266; assay: Induction of apoptosis in human U-266 cells assessed as viable cells at 2 uM incubated for 48 hrs by Annexin-V/FITC and PI staining based flow cytometry analysis (reference value: 92.6 %); format: functional; conditions: read-out: Activity; summary of the method: as §1
[23] = tested on: HepG2; assay: Antiproliferative activity against human HepG2 cells assessed as inhibition of cell proliferation incubated for 48 hrs by MTT assay; format: functional, cell-based; conditions: HepG2, 48 h; summary of the method: as §2
[24] = tested on: HepG2; assay: Antiproliferative activity against human HepG2 cells assessed as inhibition of cell proliferation at 2 uM incubated for 48 hrs by MTT assay relative to control; format: functional; summary of the method: as §2
[25] = tested on: U-266; assay: Induction of apoptosis in human U-266 cells assessed as late apoptotic cells at 1 uM incubated for 48 hrs by Annexin-V/FITC and PI staining based flow cytometry analysis (reference value: 0.032 %); format: functional; summary of the method: as §1
[26] = tested on: U-266; assay: Antiproliferative activity against human U-266 cells assessed as inhibition of cell proliferation incubated for 48 hrs by MTT assay; format: functional, cell-based; conditions: U-266, 48 h; summary of the method: as §2

`Cc1noc(C)c1-c1ccc2c(c1)C(c1ccccc1)N(CCCCN1CCN(c3ccc4nnc(Cl)n4n3)CC1)C(=O)N2C` (stereo unspecified) showed an Activity [1] of 5.11%, a viability at 1 µM [2] of 82.6% and an inhibition at 2 µM [3] of 35.5%. It also gave an inhibition at 48 h, 2 µM [4] of 11.6%, an inhibition at 2 µM [5] of 41% and an Activity [6] of 13.2%. The Activity [7] was 6.75%, the inhibition at 2 µM [8] was 61.8% and the Activity [9] was 2.91%. The Activity [10] was “Active”, the IC50 [11] was 15.8 µM and the viability at 8 µM [12] was 65.4%. The IC50 [13] was 0.003 µM, the Activity [14] was 22.7% and the Activity [15] was 3.06%. For the same compound, the Activity [16] was “Active”, the Ratio IC50 [17] was 8 and the Activity [18] was 14.8%. The inhibition at 0.1 µM [19] was 52.3%, the Activity [20] was “Dose-Dependent Effect” and the Activity [21] was 4.6%. For the same compound, the viability at 2 µM [22] was 77.6%, the IC50 [23] was 16.7 µM and the inhibition at 2 µM [24] was 46.7%. It also gave an Activity [25] of 1.23% and an IC50 [26] of 2.11 µM.
